# Results as given in PMC9939367 (Acta Pharmaceutica Sinica. B, 2022).
# “And” between values parts separate entries of the source, which are not always exact repeats. Equal values may be shown once.
# Tests used:
# MOR = MOR (Rattus norvegicus, UniProt P33535); test: Brain MOR occupancy, ex vivo autoradiography with [3H]-DAMGO; assay type: in vivo; conditions: ip, read-out: MOR occupancy, average, 3 mg/kg i.p.
# human MOR [1] = target: T1, human MOR (Homo sapiens, UniProt P35372); assay type: cell-based
# [2] = Plasma levels in the MIA study, repeated b.i.d. s.c. dosing; assay type: in vivo, rat
# Outline: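 MIA-injected male Wistar rats (n = 5/group) received 0.5, 1.5 or 3 mg/kg s.c. b.i.d. for 28 days, starting 14 days post-MIA. Caudal-vein blood was drawn on Day 1 (first dose) and Day 28 (last dose), 35–40 min post-dose, right after von Frey testing. Samples went into K2-EDTA tubes and were spun 4 °C, 3700 × g, 10 min. Acetonitrile precipitation preceded LC–MS/MS (LOQ 1 ng/mL). Values are mean ± SEM.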
# male Wistar rats [3] = test: Whole body plethysmography; assay type: in vivo, rat
# [4] = test system: male ferrets (Mustela putorius furo); test: Proemetic response in ferrets; conditions: for emetic response (retching and vomiting, words) / nausea-like global score: 4 h observation
# human S1R = conditions: read-out: In vitro binding affinity (Ki), S1R; cited from earlier work
# male Wistar rats [5] = test: Spared nerve injury; assay type: in vivo, rat; conditions: for maximal effect, SNI mechanical allodynia: single i.p., ipsilateral paw
# human MOR [6] = target: T1, human MOR; assay type: cell-based; remark: listed apart in the source
# male Wistar rats [7] = test: Paw pressure test; assay type: in vivo, rat; conditions: for maximal efficacy, paw pressure: single i.p.
# male Wistar rats [8] = test: Carrageenan-induced acute inflammatory pain, mechanical allodynia; assay type: in vivo, rat; conditions: for maximal effect, carrageenan mechanical allodynia: single i.p., ipsilateral paw
# S1R (σ1R) = S1R (σ1R) (Cavia porcellus, UniProt Q60492); test: [3H]; assay type: binding; conditions: guinea pig brain membranes, 1 mmol/L DPH
# [9] = Plasma pharmacokinetics in ferrets, single i.p. dose; assay type: in vivo, ferret
# Outline: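 Male ferrets received a single i.p. dose of 0.5 or 1 mg/kg. Serial blood was drawn via carotid catheter at predose, 5, 15, 30 min and 1, 2, 4, 7, 24 h. Samples went into heparinized tubes and were spun 4 °C, 3700 × g, 10 min. Plasma was acetonitrile-precipitated and measured by LC–MS/MS (LOQ 1 ng/mL). AUC and Cmax came from non-compartmental analysis.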
# male Wistar rats [10] = test: Tail-flick test; assay type: in vivo, rat; conditions: for maximal effect, tail flick: single i.p.
# [11] = Plasma and brain pharmacokinetics, 3 mg/kg i.p. single dose; assay type: in vivo; conditions: rat
# Outline: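 Male Wistar rats got a single 3 mg/kg i.p. dose: 48 rats, 8 sampling points, 6 per point. Blood went into heparinized tubes and was centrifuged 4 °C, 3700 × g, 10 min. Brains were homogenized in DPBS (1:5 w/w). After acetonitrile protein precipitation, LC–MS/MS quantified drug (LOQ 1 ng/mL plasma, 2 ng/g brain). AUC, Cmax, Tmax and t1/2 came from non-compartmental analysis. Brain-to-plasma ratio = AUC brain/AUC plasma.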
# human MOR [12] = conditions: read-out: In vitro binding affinity (Ki), MOR; cited from earlier work
# [13] = more than 180 targets; cited from earlier work
# male Wistar rats [14] = assay type: in vivo, rat; conditions: 3 mg/kg i.p.
# Outline: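 Male Wistar rats received i.p. vehicle (0.5% hydroxypropyl methylcellulose) or test compound, dose groups n = 7–10. The read-out 20 min after dosing was paw-pressure PPT, tail-flick TFL, or von Frey PWT in carrageenan-, MIA- and SNI-induced pain models. Dose–response curves were fitted to a four-parameter logistic (variable slope) by least-squares non-linear fitting. Efficacy at 3 mg/kg i.p. was calculated from each model's curve.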
# male Wistar rats [15] = test: Intestinal transit inhibition; assay type: in vivo, rat
# mice = conditions: repeated b.i.d. administration for 10 days in mice; cited from earlier work
# male Wistar rats [16] = test: MIA-induced osteoarthritis pain, acute treatment, mechanical allodynia; assay type: in vivo, rat; conditions: for maximal effect, MIA mechanical allodynia: single i.p., ipsilateral paw
# S1R = S1R (Rattus norvegicus, UniProt Q9R0C9); test: Brain S1R occupancy, ex vivo autoradiography with [3H]-; assay type: in vivo; conditions: morphine 10 mg/kg, oxycodone 3 mg/kg i.p., 30 min
# Chain of S1R (Q9R0C9 whole entry): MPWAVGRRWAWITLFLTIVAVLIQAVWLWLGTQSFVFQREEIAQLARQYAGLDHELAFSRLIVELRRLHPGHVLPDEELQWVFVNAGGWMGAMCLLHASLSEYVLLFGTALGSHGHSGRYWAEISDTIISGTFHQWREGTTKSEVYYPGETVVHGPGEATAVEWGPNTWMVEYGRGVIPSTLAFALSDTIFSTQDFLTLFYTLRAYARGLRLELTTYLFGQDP
# T1 sequence (P35372 whole entry): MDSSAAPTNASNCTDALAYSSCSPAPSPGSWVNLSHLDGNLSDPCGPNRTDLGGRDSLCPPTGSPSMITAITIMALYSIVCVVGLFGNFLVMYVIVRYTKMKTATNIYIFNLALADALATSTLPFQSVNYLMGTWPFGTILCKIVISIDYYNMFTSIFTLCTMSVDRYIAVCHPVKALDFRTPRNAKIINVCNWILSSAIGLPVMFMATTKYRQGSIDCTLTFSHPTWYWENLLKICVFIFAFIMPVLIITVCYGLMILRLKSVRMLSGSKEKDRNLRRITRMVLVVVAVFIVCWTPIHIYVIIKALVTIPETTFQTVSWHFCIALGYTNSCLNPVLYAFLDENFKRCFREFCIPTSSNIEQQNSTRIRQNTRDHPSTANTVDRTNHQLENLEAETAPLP
# Chain of S1R (σ1R) (Q60492 whole entry): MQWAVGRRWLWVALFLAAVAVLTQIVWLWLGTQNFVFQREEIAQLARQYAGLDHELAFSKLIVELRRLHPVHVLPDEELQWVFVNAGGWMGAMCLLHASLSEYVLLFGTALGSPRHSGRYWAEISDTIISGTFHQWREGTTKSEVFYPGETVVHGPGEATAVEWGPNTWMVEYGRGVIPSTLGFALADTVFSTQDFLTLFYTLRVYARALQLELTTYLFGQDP
# Chain of MOR (P33535 whole entry): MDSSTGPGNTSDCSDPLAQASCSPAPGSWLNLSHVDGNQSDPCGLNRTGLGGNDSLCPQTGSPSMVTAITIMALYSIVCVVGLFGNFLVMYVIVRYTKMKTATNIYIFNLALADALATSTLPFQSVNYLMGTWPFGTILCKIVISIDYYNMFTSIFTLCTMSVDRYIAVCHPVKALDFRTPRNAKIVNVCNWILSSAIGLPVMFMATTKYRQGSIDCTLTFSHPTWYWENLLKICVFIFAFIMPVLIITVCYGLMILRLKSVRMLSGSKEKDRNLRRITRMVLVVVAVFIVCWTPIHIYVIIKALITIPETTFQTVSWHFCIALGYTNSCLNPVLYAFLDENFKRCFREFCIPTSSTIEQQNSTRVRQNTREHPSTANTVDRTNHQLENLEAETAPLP
compound,measurement,setting,value
"CCN1CC2(CCN(CCc3cc(F)ccc3F)CC2)O[C@H](C)C1=O [WLB-73502, (R)-9-(2,5-difluorophenethyl)-4-ethyl-2-methyl-1-oxa-4,9-diazaspiro[5.5]undecan-3-one]",receptor occupancy at 3 mg/kg,MOR,50%
same,effect on β-arrestin-2 recruitment,human MOR [1],no effect
same,Plasma concentration,"[2]; 0.5 mg/kg s.c. b.i.d., Day 28, 35–40 min after administration",82 ± 3.2 ng/mL
same,Plasma concentration,"[2]; 0.5 mg/kg s.c., Day 1, 35–40 min after administration",47.3 ± 3.8 ng/mL
same,Plasma concentration,"[2]; 1.5 mg/kg s.c. b.i.d., Day 28, 35–40 min after administration",283.7 ± 10.4 ng/mL
same,Plasma concentration,"[2]; 1.5 mg/kg s.c., Day 1, 35–40 min after administration",174.9 ± 7.4 ng/mL
same,Plasma concentration,"[2]; 3 mg/kg s.c. b.i.d., Day 28, 35–40 min after administration",550.6 ± 33.8 ng/mL
same,Plasma concentration,"[2]; 3 mg/kg s.c., Day 1, 35–40 min after administration",361 ± 24.7 ng/mL
same,minute volume (MV) inhibition,male Wistar rats [3]; 1.25 mg/kg i.p.,did not significantly change MV
same,minute volume (MV) inhibition,male Wistar rats [3]; 5 mg/kg i.p.,did not significantly change MV
same,minute volume (MV) inhibition,male Wistar rats [3]; 10 mg/kg i.p.,~30%
same,minute volume (MV) inhibition,male Wistar rats [3]; 20 mg/kg i.p.,~30%
same,"emetic response (retching and vomiting, words)",[4]; 0.5 mg/kg i.p.,did not induce any emetic response
same,nausea-like global score,[4]; 0.5 mg/kg i.p.,~2
same,"emetic response (retching and vomiting, words)",[4]; 1 mg/kg i.p.,did not induce any emetic response
same,nausea-like global score,[4]; 1 mg/kg i.p.,~4
same,Ki,human S1R,118 nM
same,"potency relative to morphine, SNI",male Wistar rats [5]; more potent than morphine,8 fold
same,"potency relative to oxycodone, SNI",male Wistar rats [5]; more potent than oxycodone,3 fold
same,"maximal effect, SNI mechanical allodynia",male Wistar rats [5],91.2 ± 5.9%
same,"cAMP lgτ (operational efficacy, G-protein pathway)",human MOR [6],1.58
same,"potency relative to morphine, paw pressure",male Wistar rats [7]; more potent than morphine,~4 fold and 3 fold
same,"maximal efficacy, paw pressure",male Wistar rats [7],≥ 80%
same,"potency relative to morphine, carrageenan",male Wistar rats [8]; more potent than morphine,2 fold
same,"maximal effect, carrageenan mechanical allodynia",male Wistar rats [8],≥ 80%
same,Ki without DPH/Ki with DPH,S1R (σ1R),0.9
same,AUC(0-inf),"[9]; ferret, plasma, ip, 1 mg/kg",2460 ± 625 ng·h/mL
same,Cmax,"[9]; ferret, plasma, ip, 1 mg/kg",620 ± 98 ng/mL
same,AUC in ferrets at 1 mg/kg relative to rats at 3 mg/kg,[9]; higher in ferrets,18 fold
same,"potency relative to morphine, tail flick",male Wistar rats [10]; more potent than morphine,~4 fold
same,"maximal effect, tail flick",male Wistar rats [10],≥ 95%
same,Brain-to-plasma ratio (AUC brain/AUC plasma),[11]; 3 mg/kg i.p.,2.57
same,Cmax,"[11]; Wistar, brain, ip, 3 mg/kg",982 ± 191 ng/g
same,Tmax,"[11]; Wistar, brain, ip, 3 mg/kg, 3 mg/kg i.p.",4.8 min
same,half-life,"[11]; Wistar, brain, ip, 3 mg/kg, t1/2, brain, 3 mg/kg i.p.",20.4 min
same,AUC(0-inf),"[11]; Wistar, plasma, ip, 3 mg/kg",136 ± 15 ng·h/mL
same,Cmax,"[11]; Wistar, plasma, ip, 3 mg/kg",441 ± 73 ng/mL
same,Tmax,"[11]; Wistar, plasma, ip, 3 mg/kg, 3 mg/kg i.p.",4.8 min
same,Tmax,"[11]; Wistar, plasma, ip, 3 mg/kg, 3 mg/kg i.p., first sampling time",5 min
same,AUC0–∞,"[11]; brain, 3 mg/kg i.p.",350 ± 40 (ng·h/g)
same,Ki,human MOR [12],64 nM
same,selectivity against target panel,[13],selective
same,"Antinociceptive efficacy, average of the pain models",male Wistar rats [14],75%
same,intestinal transit inhibition,male Wistar rats [15]; 2.5 mg/kg i.p.,did not significantly inhibit
same,intestinal transit inhibition,male Wistar rats [15]; 5 mg/kg i.p.,did not significantly inhibit
same,intestinal transit inhibition,male Wistar rats [15]; 10 mg/kg i.p.,19%
same,intestinal transit inhibition,male Wistar rats [15]; 20 mg/kg i.p.,59%
same,naloxone-precipitated withdrawal signs,mice,not detected
same,"potency relative to morphine, MIA",male Wistar rats [16]; more potent than morphine,2 fold
same,"maximal effect, MIA mechanical allodynia",male Wistar rats [16],≥ 95%
"COc1ccc2c(c1)[C@]13CCCC[C@@H]1[C@H](C2)N(C)CC3 [dextromethorphan, Dextromethorphan, reference compound]",Ki without DPH/Ki with DPH,S1R (σ1R),9.0
"CN1CC[C@]23c4c5ccc(O)c4O[C@H]2[C@@H](O)C=C[C@H]3[C@H]1C5 [morphine, Morphine, reference compound]",nausea-like global score,[4]; 0.5 mg/kg s.c.,~12
same,retches,"[4]; 0.5 mg/kg s.c., 4 h period",2.17 ± 0.60
same,vomits,"[4]; 0.5 mg/kg s.c., 4 h period",1.17 ± 0.65
same,effect on [3H]-(+)-pentazocine specific binding in rat cortex and striatum,S1R,neither morphine nor oxycodone had a significant effect
same,"maximal effect, SNI mechanical allodynia",male Wistar rats [5],82.2 ± 11.1%
same,"maximal efficacy, paw pressure",male Wistar rats [7],≥ 80%
same,"maximal effect, carrageenan mechanical allodynia",male Wistar rats [8],≥ 80%
same,"maximal effect, tail flick",male Wistar rats [10],≥ 95%
same,"maximal effect, MIA mechanical allodynia",male Wistar rats [16],≥ 95%
"COc1ccc2c3c1O[C@H]1C(=O)CC[C@@]4(O)[C@@H](C2)N(C)CC[C@]314 [oxycodone, reference compound]",β-Arrestin lgτ,human MOR [1],−0.28
same,minute volume (MV) inhibition,male Wistar rats [3]; 1.25 mg/kg i.p.,did not significantly modify MV
same,minute volume (MV) inhibition,male Wistar rats [3]; 5 mg/kg i.p.,30%
same,minute volume (MV) inhibition,male Wistar rats [3]; 10 mg/kg i.p.,50%
same,"maximal effect, SNI mechanical allodynia",male Wistar rats [5],74.9 ± 7.5%
same,"maximal efficacy, paw pressure",male Wistar rats [7],≥ 80%
same,"maximal effect, carrageenan mechanical allodynia",male Wistar rats [8],≥ 80%
same,"maximal effect, tail flick",male Wistar rats [10],≥ 95%
same,intestinal transit inhibition,male Wistar rats [15]; 2.5 mg/kg i.p.,no effect
same,intestinal transit inhibition,male Wistar rats [15]; 5 mg/kg i.p.,72%
same,intestinal transit inhibition,male Wistar rats [15]; 10 mg/kg i.p.,93%
same,"maximal effect, MIA mechanical allodynia",male Wistar rats [16],≥ 95%
